Data set [1] addresses Acetylcholinesterase (Electrophorus electricus) (UniProt O42275). Kind of data set: Inhibition of electric eel AChE at 100 uM using acetylthiocholine iodide as substrate by Ellman's method. (DTNB colorimetry detects thiols as they appear.)
Data set [2] addresses Cholinesterase (Equus caballus) (UniProt P81908). Kind of data set: Inhibition of equine BChE at 100 uM using S-butyrylthiocholine chloride as substrate by Ellman's method.
The target of data set [3] is T1, Cholinesterase (Equus caballus, UniProt P81908). The data set is described as follows: Inhibition of equine BChE using S-butyrylthiocholine chloride as substrate by Ellman's method. The gist of the method: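 IC50 values are the mean ± SD of three independent experiments.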
Data set [4] is described as follows: Antioxidant activity assessed as ABTS free radical scavenging activity at 100 uM after 1 min by spectrophotometry.
The target of data set [5] is T1, Cholinesterase. The data set is described as follows: Mixed-type inhibition of equine BChE using S-butyrylthiocholine chloride as substrate assessed as free enzyme by Lineweaver-Burk reciprocal plot method.
Data set [6] addresses T1, Cholinesterase. Kind of data set: Mixed-type inhibition of equine BChE using S-butyrylthiocholine chloride as substrate assessed as enzyme-substrate complex by Lineweaver-Burk reciprocal plot method.
The nature of data set [7]: Antioxidant activity assessed as ABTS free radical scavenging activity after 1 min by spectrophotometry.
Data set [8] can be described thus: Cytotoxicity against mouse NSC-34 cells assessed as cell viability after 48 hrs by MTS assay. It counts as cell-based. The note with it: nsc-34, 48 h.

Here are results for 12 compounds from ChEMBL document CHEMBL3792316, “2-Phenylbenzofuran derivatives as butyrylcholinesterase inhibitors: Synthesis, biological activity and molecular modeling” (Bioorg Med Chem Lett, 2016).

Molecules are shown by their SMILES. The source made the active and inactive calls. The calls are words filed in the database; no cut-off is given here.

T1 sequence (P81908 whole entry): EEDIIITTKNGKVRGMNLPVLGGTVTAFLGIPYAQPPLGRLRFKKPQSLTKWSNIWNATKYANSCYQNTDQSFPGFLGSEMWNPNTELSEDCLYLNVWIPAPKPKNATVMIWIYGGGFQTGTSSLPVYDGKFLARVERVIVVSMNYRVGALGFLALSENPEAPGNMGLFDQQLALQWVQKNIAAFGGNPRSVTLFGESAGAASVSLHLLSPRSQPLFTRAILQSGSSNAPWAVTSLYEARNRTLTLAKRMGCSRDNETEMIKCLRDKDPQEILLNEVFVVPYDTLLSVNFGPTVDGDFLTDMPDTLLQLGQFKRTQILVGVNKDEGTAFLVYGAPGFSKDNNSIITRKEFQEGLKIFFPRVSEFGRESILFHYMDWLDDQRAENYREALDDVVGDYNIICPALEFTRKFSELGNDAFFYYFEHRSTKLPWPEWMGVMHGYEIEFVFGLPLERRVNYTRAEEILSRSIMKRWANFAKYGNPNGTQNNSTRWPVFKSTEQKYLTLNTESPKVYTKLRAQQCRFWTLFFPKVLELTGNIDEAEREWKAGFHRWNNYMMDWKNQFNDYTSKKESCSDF
Chain of Cholinesterase (Equus caballus) (P81908 whole entry): as above
Chain of Acetylcholinesterase (Electrophorus electricus) (O42275 24-633 limits assumed): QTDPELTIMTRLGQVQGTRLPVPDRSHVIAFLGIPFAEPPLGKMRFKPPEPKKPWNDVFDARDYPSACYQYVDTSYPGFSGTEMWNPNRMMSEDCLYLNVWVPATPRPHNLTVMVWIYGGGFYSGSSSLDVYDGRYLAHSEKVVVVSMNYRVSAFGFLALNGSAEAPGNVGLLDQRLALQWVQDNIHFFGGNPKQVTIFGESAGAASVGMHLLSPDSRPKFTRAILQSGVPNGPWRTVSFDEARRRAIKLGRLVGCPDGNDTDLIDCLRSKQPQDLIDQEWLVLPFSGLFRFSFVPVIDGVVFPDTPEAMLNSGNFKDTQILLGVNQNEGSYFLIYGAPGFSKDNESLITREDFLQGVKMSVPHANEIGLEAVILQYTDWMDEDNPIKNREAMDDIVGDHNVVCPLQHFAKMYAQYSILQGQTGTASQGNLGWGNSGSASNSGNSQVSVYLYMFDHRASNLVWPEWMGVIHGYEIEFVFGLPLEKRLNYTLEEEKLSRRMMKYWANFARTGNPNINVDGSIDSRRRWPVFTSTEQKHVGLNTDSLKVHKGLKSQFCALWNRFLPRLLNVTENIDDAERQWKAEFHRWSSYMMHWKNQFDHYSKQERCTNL

Consider `Cc1ccc2oc(-c3ccc(O)cc3)cc2c1`, for which the inhibition (usually the drop in the measured response relative to a control, in per cent) was found to be 4.8% in data set [1] and 19% in data set [2]. In addition, on Cholinesterase [3], the IC50 (in general, the point on the concentration scale where inhibition reaches its midpoint) was more than 100 µM. For the same compound, the INH in data set [4] is given as 31%.

For `COc1ccc(-c2cc3ccccc3o2)cc1`, the inhibition entry in data set [1] and in data set [2] was “inactive” in each case. On Cholinesterase [3], this compound showed an IC50 of more than 100 µM.

The compound `Oc1ccc(-c2cc3cc(Br)ccc3o2)cc1` had an inhibition in data set [2] of 16.6%. Also, at Cholinesterase [3], the IC50 was more than 100 µM. In addition, the INH in data set [4] is on record as 15%.

Consider `Oc1ccc(-c2cc3ccccc3o2)cc1`, for which the inhibition entry in data set [1] and in data set [2] was “inactive” throughout. The same compound yielded an IC50 on Cholinesterase [3] of more than 100 µM. The INH in data set [4] was found to be 24%.

Regarding `Oc1ccc(-c2cc3cccc(Cl)c3o2)cc1`, in data set [2], the inhibition came to 77%. Also, the IC50 came to 30.3 µM at Cholinesterase [3] and 67.6 µM in data set [7]. Further, the Ki – broadly, a measure of affinity in units of concentration, obtained from inhibition or displacement – at Cholinesterase [5] was found to be 5 µM; on Cholinesterase [6], 87.4 µM. The INH in data set [4] is 62.4%. Moreover, in data set [8], the Activity entry was “Non-toxic”.

Take `c1ccc(-c2cc3ccccc3o2)cc1`: the inhibition entry in data set [1] is “inactive”. Also, in data set [2], the inhibition was 6%. The same compound showed an IC50 against Cholinesterase [3] of more than 100 µM.

`Oc1ccc(-c2cc3cc(Cl)ccc3o2)cc1`: the inhibition in data set [2] is 15%. Also, the IC50 against Cholinesterase [3] was more than 100 µM. Besides, the INH in data set [4] stood at 15%.

Regarding `Cc1cccc2cc(-c3ccc(O)cc3)oc12`, the inhibition in data set [2] worked out at 58%. The IC50 against Cholinesterase [3] came to 77 µM; in data set [7] (ABTS free radical), 53.5 µM. Moreover, the INH in data set [4] stood at 72%.

In data set [2], `COc1ccc(-c2cc3cccc(Cl)c3o2)cc1` yielded an inhibition of 5%. On Cholinesterase [3], the IC50 was more than 100 µM.

Turning to `Cc1c(C)c2c(c(C)c1O)CCC(C)(C(=O)O)O2` (stereo unspecified) [TROLOX], in data set [7] (ABTS free radical), the IC50 is 13 µM.

`Brc1cccc2cc(-c3ccccc3)oc12`: the results for the inhibition in data set [1] and in data set [2] were 4% and 12%, respectively. The compound also returned an IC50 against Cholinesterase [3] of more than 100 µM.

On to `Oc1ccc(-c2cc3cccc(Br)c3o2)cc1`, for which, in data set [2], the inhibition worked out at 54%. Also, the IC50 at Cholinesterase [3] was 82.5 µM; in data set [7] (ABTS free radical), 93.6 µM. Besides, in data set [4], the INH came to 53%.
